The source of these data is ChEMBL document CHEMBL1149817, “Epimers of bicyclo[2.2.2]octan-2-ol derivatives with antiprotozoal activity” (Eur J Med Chem, 2008).

The structures appear in SMILES notation.

One may read the IC50 as the midpoint of a concentration-inhibition curve. Low values mean higher potency, high ones lower potency.

One assay has as its system L6. Nature of the assay: Cytotoxicity against rat L6 cells. It counts as cell-based. The settings on record: Rattus norvegicus, L6.
As for `OC1CC2(N3CCCC3)CC(c3ccccc3)C1C(c1ccccc1)C2` (racemic), the IC50 amounted to 35.4 µM.
Still for that read-out and setting: for `OC1CC2(N3CCCCC3)CC(c3ccccc3)C1C(c1ccccc1)C2` (racemic) the value was 34.3 µM; for `O=C(OC1CC2(N3CCCC3)CC(c3ccccc3)C1C(c1ccccc1)C2)c1cccnc1` (racemic), 18.7 µM; for `O=C(OC1CC2(N3CCCC3)CC(c3ccccc3)C1C(c1ccccc1)C2)c1ccccc1` (racemic), 8.41 µM.
On the same count and under the same terms, the same measure for `CN(C)C12CC(OC(=O)c3ccccc3)C(C(c3ccccc3)C1)C(c1ccccc1)C2` (racemic): 6.02 µM; for `O=C(OC1CC2(N3CCCC3)CC(c3ccccc3)C1C(c1ccccc1)C2)c1ccncc1` (racemic; 11b): 26.9 µM.

The assay is the same for the next values; noted with them: l6.
Compound `CN(C)C12CC(O)C(C(c3ccccc3)C1)C(c1ccccc1)C2` (racemic) showed an IC50 of 158 µM.
Compound `O=C(OC1CC2(N3CCCCC3)CC(c3ccccc3)C1C(c1ccccc1)C2)c1cccnc1` (racemic) registered a half-inhibitory concentration (IC50) of 21.3 µM.
On the same count and under the same terms, the same measure for `CN(C)C12CC(OC(=O)c3ccc(Cl)cc3)C(C(c3ccccc3)C1)C(c1ccccc1)C2` (racemic): 4.35 µM; for `O=C(OC1CC2(N3CCCC3)CC(c3ccccc3)C1C(c1ccccc1)C2)c1ccc(Cl)cc1` (racemic): 7.31 µM; for `O=C(OC1CC2(N3CCCCC3)CC(c3ccccc3)C1C(c1ccccc1)C2)c1ccccc1` (racemic): 17.2 µM.
The same measure, in the same setting: the same measure for `O=C(OC1CC2(N3CCCCC3)CC(c3ccccc3)C1C(c1ccccc1)C2)c1ccc(Cl)cc1` (racemic): 23 µM.
With `CN(C)C12CC(OC(=O)c3cccnc3)C(C(c3ccccc3)C1)C(c1ccccc1)C2` (racemic), half-maximal inhibition (IC50) was put at 12.2 µM.
`CN(C)C12CC(OC(=O)c3ccncc3)C(C(c3ccccc3)C1)C(c1ccccc1)C2` (racemic; 7a): the IC50 worked out at 26.1 µM.
Still for that read-out and setting: the same measure for `O=C(OC1CC2(N3CCCC3)CC(c3ccccc3)C1C(c1ccccc1)C2)c1ccncc1` (racemic; 7b): 27.4 µM; for `O=C(OC1CC2(N3CCCCC3)CC(c3ccccc3)C1C(c1ccccc1)C2)c1ccncc1` (racemic; 7c): 113 µM.
In turn, `CN(C)C12CC(OC(=O)c3ccncc3)C(C(c3ccccc3)C1)C(c1ccccc1)C2` (racemic; 11a) came in with an IC50 of 12.5 µM.
On the same count and under the same terms, for `O=C(OC1CC2(N3CCCCC3)CC(c3ccccc3)C1C(c1ccccc1)C2)c1ccncc1` (racemic; 11c) the value was 21.3 µM; for `CN(C)C12CC(OC(=O)c3ccccc3)C(C(c3ccccc3)C1)C(c1ccccc1)C2` (stereo in doubt; 4a), 9.88 µM; for `O=C(OC1CC2(N3CCCC3)CC(c3ccccc3)C1C(c1ccccc1)C2)c1ccccc1` (stereo in doubt; 4b), 5.08 µM.
The compound `O=C(OC1CC2(N3CCCCC3)CC(c3ccccc3)C1C(c1ccccc1)C2)c1ccccc1` (stereo in doubt; 4c) registered a concentration for half-maximal inhibition (IC50) of 97.3 µM.
`CN(C)C12CC(OC(=O)c3ccc(Cl)cc3)C(C(c3ccccc3)C1)C(c1ccccc1)C2` (stereo in doubt; 5a) came in with an IC50 of 9.46 µM.
Still for that read-out and setting: for `O=C(OC1CC2(N3CCCC3)CC(c3ccccc3)C1C(c1ccccc1)C2)c1ccc(Cl)cc1` (stereo in doubt; 5b) the value was 74.9 µM.
Still for that read-out and setting: the same measure for `O=C(OC1CC2(N3CCCCC3)CC(c3ccccc3)C1C(c1ccccc1)C2)c1ccc(Cl)cc1` (stereo in doubt; 5c): 104 µM; for `CN(C)C12CC(OC(=O)c3cccnc3)C(C(c3ccccc3)C1)C(c1ccccc1)C2` (stereo in doubt; 6a): 171 µM.
Compound `O=C(OC1CC2(N3CCCC3)CC(c3ccccc3)C1C(c1ccccc1)C2)c1cccnc1` (stereo in doubt; 6b) registered an IC50 of 24.4 µM.
`O=C(OC1CC2(N3CCCCC3)CC(c3ccccc3)C1C(c1ccccc1)C2)c1cccnc1` (stereo in doubt; 6c): the IC50 stood at 0.87 µM.

Another assay relates to Trypanosoma brucei rhodesiense. Nature of the assay: Antiprotozoal activity against Trypanosoma brucei rhodesiense STIB900.
Conditions: not given
It counts as functional, organism-based.
For the compound `CN(C)C12CC(O)C(C(c3ccccc3)C1)C(c1ccccc1)C2` (racemic), half-maximal inhibition (IC50) required 3.64 µM.
Same read-out and setting: for `OC1CC2(N3CCCCC3)CC(c3ccccc3)C1C(c1ccccc1)C2` (racemic) the value was 13.1 µM.
The same measure, in the same setting: for `O=C(OC1CC2(N3CCCC3)CC(c3ccccc3)C1C(c1ccccc1)C2)c1ccc(Cl)cc1` (racemic) the value was 0.86 µM.
The same measure, in the same setting: the same measure for `O=C(OC1CC2(N3CCCC3)CC(c3ccccc3)C1C(c1ccccc1)C2)c1ccccc1` (racemic): 0.96 µM; for `O=C(OC1CC2(N3CCCCC3)CC(c3ccccc3)C1C(c1ccccc1)C2)c1ccccc1` (racemic): 3.12 µM; for `O=C(OC1CC2(N3CCCCC3)CC(c3ccccc3)C1C(c1ccccc1)C2)c1ccc(Cl)cc1` (racemic): 1.76 µM.
For the compound `CN(C)C12CC(OC(=O)c3cccnc3)C(C(c3ccccc3)C1)C(c1ccccc1)C2` (racemic), the IC50 turned out to be 1.52 µM.
With `CN(C)C12CC(OC(=O)c3ccncc3)C(C(c3ccccc3)C1)C(c1ccccc1)C2` (racemic; 7a), the IC50 came out at 3.16 µM.
Still for that read-out and setting: the same measure for `O=C(OC1CC2(N3CCCC3)CC(c3ccccc3)C1C(c1ccccc1)C2)c1ccncc1` (racemic; 7b): 3.49 µM; for `O=C(OC1CC2(N3CCCCC3)CC(c3ccccc3)C1C(c1ccccc1)C2)c1ccncc1` (racemic; 7c): 16.9 µM.
Same read-out and setting: for `O=C(OC1CC2(N3CCCC3)CC(c3ccccc3)C1C(c1ccccc1)C2)c1ccncc1` (racemic; 11b) the value was 1.44 µM; for `O=C(OC1CC2(N3CCCCC3)CC(c3ccccc3)C1C(c1ccccc1)C2)c1ccncc1` (racemic; 11c), 3.35 µM.
On the same count and under the same terms, the same measure for `CN(C)C12CC(OC(=O)c3ccccc3)C(C(c3ccccc3)C1)C(c1ccccc1)C2` (stereo in doubt; 4a): 1.53 µM; for `O=C(OC1CC2(N3CCCC3)CC(c3ccccc3)C1C(c1ccccc1)C2)c1ccccc1` (stereo in doubt; 4b): 4.95 µM.
Take `O=C(OC1CC2(N3CCCCC3)CC(c3ccccc3)C1C(c1ccccc1)C2)c1ccccc1` (stereo in doubt; 4c): the IC50 is 15 µM.
On the same count and under the same terms, for `CN(C)C12CC(OC(=O)c3ccc(Cl)cc3)C(C(c3ccccc3)C1)C(c1ccccc1)C2` (stereo in doubt; 5a) the value was 1.06 µM; for `O=C(OC1CC2(N3CCCC3)CC(c3ccccc3)C1C(c1ccccc1)C2)c1ccc(Cl)cc1` (stereo in doubt; 5b), 6.27 µM; for `O=C(OC1CC2(N3CCCCC3)CC(c3ccccc3)C1C(c1ccccc1)C2)c1ccc(Cl)cc1` (stereo in doubt; 5c), 37.6 µM.
Same read-out and setting: the same measure for `CN(C)C12CC(OC(=O)c3cccnc3)C(C(c3ccccc3)C1)C(c1ccccc1)C2` (stereo in doubt; 6a): 15.9 µM; for `O=C(OC1CC2(N3CCCC3)CC(c3ccccc3)C1C(c1ccccc1)C2)c1cccnc1` (stereo in doubt; 6b): 0.62 µM.

The assay is the same for the next values; noted with them: Trypanosoma brucei.
Regarding `OC1CC2(N3CCCC3)CC(c3ccccc3)C1C(c1ccccc1)C2` (racemic), the IC50 was 2.53 µM.
`O=C(OC1CC2(N3CCCC3)CC(c3ccccc3)C1C(c1ccccc1)C2)c1cccnc1` (racemic) had an IC50 of 1.07 µM.
On the same count and under the same terms, for `CN(C)C12CC(OC(=O)c3ccc(Cl)cc3)C(C(c3ccccc3)C1)C(c1ccccc1)C2` (racemic) the value was 2.04 µM; for `CN(C)C12CC(OC(=O)c3ccccc3)C(C(c3ccccc3)C1)C(c1ccccc1)C2` (racemic), 1.12 µM; for `CN(C)C12CC(OC(=O)c3ccncc3)C(C(c3ccccc3)C1)C(c1ccccc1)C2` (racemic; 11a), 1.68 µM.
In turn, `O=C(OC1CC2(N3CCCCC3)CC(c3ccccc3)C1C(c1ccccc1)C2)c1cccnc1` (stereo in doubt; 6c) showed an IC50 of 70.9 µM.

A further assay deals with Plasmodium falciparum. The assay is described as follows: Antiprotozoal activity against chloroquine and pyrimethamine-resistant Plasmodium falciparum K1. It counts as functional, organism-based.
Conditions: not given
The procedure, abridged:
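Read-out was IC50 against the K1 strain of P. falciparum, which is resistant to chloroquine and pyrimethamine. The table footnote gives values from two independent experiments.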
Take `CN(C)C12CC(O)C(C(c3ccccc3)C1)C(c1ccccc1)C2` (racemic): the concentration for half-maximal inhibition (IC50) amounted to 13.1 µM.
On the same count and under the same terms, for `OC1CC2(N3CCCCC3)CC(c3ccccc3)C1C(c1ccccc1)C2` (racemic) the value was 2.77 µM; for `O=C(OC1CC2(N3CCCC3)CC(c3ccccc3)C1C(c1ccccc1)C2)c1cccnc1` (racemic), 2.34 µM.
On the same count and under the same terms, the same measure for `CN(C)C12CC(OC(=O)c3ccc(Cl)cc3)C(C(c3ccccc3)C1)C(c1ccccc1)C2` (racemic): 1.11 µM; for `O=C(OC1CC2(N3CCCC3)CC(c3ccccc3)C1C(c1ccccc1)C2)c1ccccc1` (racemic): 0.8 µM.
The same measure, in the same setting: for `CN(C)C12CC(OC(=O)c3ccccc3)C(C(c3ccccc3)C1)C(c1ccccc1)C2` (racemic) the value was 1.18 µM; for `CN(C)C12CC(OC(=O)c3cccnc3)C(C(c3ccccc3)C1)C(c1ccccc1)C2` (racemic), 0.5 µM.
On to `CN(C)C12CC(OC(=O)c3ccncc3)C(C(c3ccccc3)C1)C(c1ccccc1)C2` (racemic; 7a), for which the half-maximal inhibitory concentration (IC50) is 1.14 µM.
The same measure, in the same setting: for `O=C(OC1CC2(N3CCCC3)CC(c3ccccc3)C1C(c1ccccc1)C2)c1ccncc1` (racemic; 7b) the value was 0.86 µM; for `O=C(OC1CC2(N3CCCCC3)CC(c3ccccc3)C1C(c1ccccc1)C2)c1ccncc1` (racemic; 7c), 0.65 µM; for `CN(C)C12CC(OC(=O)c3ccncc3)C(C(c3ccccc3)C1)C(c1ccccc1)C2` (racemic; 11a), 0.49 µM.
`O=C(OC1CC2(N3CCCC3)CC(c3ccccc3)C1C(c1ccccc1)C2)c1ccncc1` (racemic; 11b) showed an IC50 of 4.49 µM.
Take `CN(C)C12CC(OC(=O)c3ccccc3)C(C(c3ccccc3)C1)C(c1ccccc1)C2` (stereo in doubt; 4a): the IC50 came to 2.47 µM.
Still for that read-out and setting: the same measure for `O=C(OC1CC2(N3CCCC3)CC(c3ccccc3)C1C(c1ccccc1)C2)c1ccccc1` (stereo in doubt; 4b): 4.5 µM.
The compound `O=C(OC1CC2(N3CCCCC3)CC(c3ccccc3)C1C(c1ccccc1)C2)c1ccccc1` (stereo in doubt; 4c) displayed an IC50 of 0.66 µM.
Still for that read-out and setting: for `CN(C)C12CC(OC(=O)c3ccc(Cl)cc3)C(C(c3ccccc3)C1)C(c1ccccc1)C2` (stereo in doubt; 5a) the value was 0.55 µM; for `O=C(OC1CC2(N3CCCC3)CC(c3ccccc3)C1C(c1ccccc1)C2)c1ccc(Cl)cc1` (stereo in doubt; 5b), 0.47 µM.
Same read-out and setting: the same measure for `O=C(OC1CC2(N3CCCCC3)CC(c3ccccc3)C1C(c1ccccc1)C2)c1ccc(Cl)cc1` (stereo in doubt; 5c): 0.79 µM.
On the same count and under the same terms, the same measure for `CN(C)C12CC(OC(=O)c3cccnc3)C(C(c3ccccc3)C1)C(c1ccccc1)C2` (stereo in doubt; 6a): 1.49 µM.
`O=C(OC1CC2(N3CCCC3)CC(c3ccccc3)C1C(c1ccccc1)C2)c1cccnc1` (stereo in doubt; 6b) came in with an IC50 of 0.2 µM.

Still in this assay, the particulars now being: Plasmodium falciparum, K1.
Regarding `OC1CC2(N3CCCC3)CC(c3ccccc3)C1C(c1ccccc1)C2` (racemic), the half-inhibitory concentration (IC50) came to 1.23 µM.
Turning to `O=C(OC1CC2(N3CCCC3)CC(c3ccccc3)C1C(c1ccccc1)C2)c1ccc(Cl)cc1` (racemic), the concentration for half-maximal inhibition (IC50) came out at 0.76 µM.
Take `O=C(OC1CC2(N3CCCCC3)CC(c3ccccc3)C1C(c1ccccc1)C2)c1ccccc1` (racemic): it took 0.77 µM to reach half-maximal inhibition (IC50).
The same measure, in the same setting: for `O=C(OC1CC2(N3CCCCC3)CC(c3ccccc3)C1C(c1ccccc1)C2)c1ccc(Cl)cc1` (racemic) the value was 1.12 µM; for `O=C(OC1CC2(N3CCCCC3)CC(c3ccccc3)C1C(c1ccccc1)C2)c1ccncc1` (racemic; 11c), 0.62 µM.
The same measure, in the same setting: the same measure for `O=C(OC1CC2(N3CCCCC3)CC(c3ccccc3)C1C(c1ccccc1)C2)c1cccnc1` (stereo in doubt; 6c): 0.48 µM.
